Published values collected from several papers.
Each line is one published result; the experiments were not run side by side.
Target: Tyrosine-protein kinase ITK/TSK (ITK, Homo sapiens, UniProt Q08881)
Sequence (Q08881 1-620, as in one of the studies): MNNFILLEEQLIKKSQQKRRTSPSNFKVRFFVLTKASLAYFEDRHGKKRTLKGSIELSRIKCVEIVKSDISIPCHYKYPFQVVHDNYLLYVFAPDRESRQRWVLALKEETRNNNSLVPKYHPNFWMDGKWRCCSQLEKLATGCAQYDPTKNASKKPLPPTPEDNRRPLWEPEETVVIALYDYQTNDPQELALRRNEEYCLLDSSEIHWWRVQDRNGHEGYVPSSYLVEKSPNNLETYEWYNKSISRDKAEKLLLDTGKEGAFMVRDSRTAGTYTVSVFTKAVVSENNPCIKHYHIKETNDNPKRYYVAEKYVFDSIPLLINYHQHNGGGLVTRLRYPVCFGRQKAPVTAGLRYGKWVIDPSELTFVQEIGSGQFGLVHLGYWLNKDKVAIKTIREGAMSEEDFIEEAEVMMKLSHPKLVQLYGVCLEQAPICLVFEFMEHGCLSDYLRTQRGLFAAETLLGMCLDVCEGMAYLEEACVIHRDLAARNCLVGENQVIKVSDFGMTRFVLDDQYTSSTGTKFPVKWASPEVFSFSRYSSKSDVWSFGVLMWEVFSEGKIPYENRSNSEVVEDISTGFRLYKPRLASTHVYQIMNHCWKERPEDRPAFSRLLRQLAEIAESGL

Structure (SMILES)	assay	setting	measurement	value
CN(C)C1CCN(CC#Cc2nn(C3CCCC3)c3nc(NCc4ccccc4)ncc23)C1 (stereo not drawn)	enzyme activity, inhibitor, FRET	0.1 µM	inhibition	1%
Cc1ccc(C(=O)NCc2ccsc2)cc1C#Cc1cn(C(C)C)c2ncnc(N)c12	enzyme activity, inhibitor	1 µM	activity vs control	97%
CC1=C(C#N)[C@@H](c2ccc3[nH]nc(C)c3c2)C(C#N)=C(c2ccc(Cl)cc2)N1	cell-free assay, competition with immobilised ligand	1 µM	remaining binding	97.2%
COc1cc(Cl)c(C(=O)N[C@@H](CN[C@H]2CC[C@@H](N)CC2)Cc2ccc(C#N)cc2)cc1-c1ccc(CN[C@H](C)c2ccc(C)cc2)o1	enzyme activity, inhibitor	1 µM	remaining activity	104%
CO[C@H]1CC[C@H](CNc2ccc(S(=O)(=O)NC(=O)c3ccc(N4CCN(CC5=C(c6ccc(Cl)cc6)CC(C)(C)CC5)CC4)cc3Oc3cnc4[nH]ccc4c3)cc2[N+](=O)[O-])CC1	cell-free assay, competition with immobilised ligand	1 µM	remaining binding	87%
O=C1Nc2ccc(Cl)cc2C1=Cc1cc(Cl)c(O)c(Cl)c1	cell-free assay	0.5 µM	remaining signal	91.8%
Cc1ccc(C(=O)Nc2ccc(CN3CCN(C)CC3)c(C(F)(F)F)c2)cc1C#Cc1cnc2cccnn12	enzyme activity	23.5 nM	remaining activity	82%
COc1cc2ncnc(Nc3ccc(Oc4ccccc4)c(C)c3C)c2cc1OC	enzyme activity, inhibitor	1 µM	inhibition	7%
COc1cc2c(Nc3ccc(Br)cc3F)ncnc2cc1OCC1CCN(C)CC1	cell-free assay	0.5 µM	remaining signal	101%
C[C@@H]1CN(c2cc(-c3n[nH]c4ccc(OC5(C)CC5)cc34)ncn2)C[C@H](C)O1	cell-free assay, competition with immobilised ligand	0.1 µM	remaining binding	87%
O=c1c2ccccc2[nH]c(=S)n1CCN1CCC(=C(c2ccc(F)cc2)c2ccc(F)cc2)CC1	enzyme activity, inhibitor	0.5 µM	remaining activity	97.1%
CS(=O)(=O)N1CCCC(NC(=O)[C@H](CCC2CCCCC2)NC(=O)c2ccc(CNc3ncnc4c3nnn4-c3ccccc3)cc2)C1 (stereo partly drawn)	cell-free assay, competition with immobilised ligand	0.1 µM	remaining binding	100%
CC(C)(C)c1nc2c(s1)c1nc(N)ncc1c1ccc(NS(=O)(=O)c3c(F)cccc3F)c(F)c12	enzyme activity, inhibitor, radiometric	1 µM	remaining activity	94%
O=C1NC(=O)c2cc(Nc3ccc(F)cc3)c(Nc3ccc(F)cc3)cc21	cell-free assay	0.5 µM	remaining signal	87.3%
CNC(=O)c1cc(Oc2ccc(NC(=O)Nc3ccc(Cl)c(C(F)(F)F)c3)cc2)ccn1	enzyme activity, inhibitor	0.3 µM	inhibition	-10%
O=S(=O)(NC1CCC(c2cc(F)ccc2F)(S(=O)(=O)c2ccc(Cl)cc2)CC1)C(F)(F)F (stereo not drawn)	cell-free assay, competition with immobilised ligand	1 µM	remaining binding	97%
c1cnn2ncc(-c3ccnc(N4CCC45COC5)n3)c2c1	binding	1 µM	remaining binding	100%
CN1CC(Oc2cnc(C#N)cc2-c2ccn3nc(NC(=O)C4CC4)cc3c2)C1	enzyme activity, inhibitor	1 µM	inhibition	3%
c1nc2c(Nc3ccc4c(c3)OCCO4)nc(Nc3ccc4c(c3)OCCO4)nc2[nH]1	enzyme activity, inhibitor	10 µM	activity vs control	5.1%
CCc1ccccc1C(=O)Nc1n[nH]c2c(C)c(F)c(C3C(C#N)=C(C)N(C)C(C)=C3C#N)cc12	cell-free assay, competition with immobilised ligand	1 µM	remaining binding	86%
CC/C(=N\NC(=O)NCc1cccc(O)c1)c1ccc(O)c(C)c1O	enzyme activity, inhibitor	0.1 µM	inhibition	3.3%
CC(C)CC(=O)N1CCc2nc(-c3ccc(Br)cc3)nc(N(C)Cc3ccccc3)c2C1	cell-free assay, competition with immobilised ligand	0.1 µM	remaining binding	100%
COc1cc2nccc(Oc3ccc(NC(=O)c4c5n(n(-c6ccc(F)cc6)c4=O)CCCC5)cc3)c2cc1OC	enzyme activity, inhibitor	0.1 µM	inhibition	9%
O=C(Nc1cnn(-c2csc(C(=O)NC3COC3)c2)c1)Nc1ccccc1Cl	enzyme activity, inhibitor	5 µM	remaining activity	107%
N#CCCc1ccc2c(c1)-c1[nH]c3ccc([N+](=O)[O-])cc3c1CC(=O)N2	cell-free assay	0.5 µM	remaining signal	99.9%
CCN(CC)CCNC(=O)c1c(C)[nH]c(/C=C2\C(=O)Nc3ccc(F)cc32)c1C	enzyme activity, inhibitor	0.3 µM	inhibition	48%
Cc1nc(C2CCN(C(=O)c3ccc(OC(F)(F)F)cc3N)CC2)c2ncc(N3CCN(C)CC3)cc2n1	cell-free assay, competition with immobilised ligand	1 µM	remaining binding	89%
